Assay results collected from several papers.
Each line is one published result; the experiments were not run side by side. In brackets after ≈: the same amount, converted by molar mass.
Effect on: microbial growth

SMILES	organism	assay	test system	MIC [µg/mL]
Cc1ccc2[nH]nc(-c3nnc(Nc4ccc(F)cc4)s3)c2c1	Serratia marcescens		ATCC8100	56.9 (≈ 175 µM)
CCCCCCC#Cc1cncc(-c2nnc(SCc3cc([N+](=O)[O-])cc([N+](=O)[O-])c3)n2C2CCNCC2)c1	Enterobacter cloacae	broth dilution	DSM30054	> 64
COc1ccc(N=Nc2c(N)nn3c(-c4ccc(C)cc4)cc(-c4ccc(OCc5ccccc5)cc4)nc23)cc1	Enterobacter cloacae		ATCC23355	31.3 (≈ 57.9 µM)
CC[C@H]1OC(=O)[C@H](C)[C@@H](O[C@H]2C[C@@](C)(OC)[C@@H](O)[C@H](C)O2)[C@H](C)[C@@H](O[C@@H]2O[C@H](C)C[C@H](N(C)C)[C@H]2O)[C@](C)(O)C[C@@H](C)CN(C)[C@H](C)[C@@H](O)[C@]1(C)O	Enterobacter cloacae	broth dilution	ATCC13047	4 (≈ 5.34 µM)
CCCCCCC#Cc1cncc(-c2nnc(SCc3ccc(Cl)cc3)n2CCCN)c1	Enterobacter cloacae	broth dilution	DSM30054	> 64
Cc1ccc(N=Nc2c(N)nn3c(-c4ccc(Cl)cc4Cl)cc(-c4ccc(OCc5ccccc5)cc4)nc23)cc1	Enterobacter cloacae		ATCC23355	31.3 (≈ 54 µM)
Cc1cc(O)cc(Nc2nnc(-c3n[nH]c4ccc(C)cc34)s2)c1	Serratia marcescens		ATCC8100	125 (≈ 370 µM)
CCCCCCC#Cc1cncc(-c2nnc(SCc3ccc([N+](=O)[O-])o3)n2CCCN)c1	Enterobacter cloacae	broth dilution	DSM30054	> 64
CN(C)[C@@H]1C(O)=C(C(N)=O)C(=O)[C@@]2(O)C(O)=C3C(=O)c4c(O)cccc4[C@@](C)(O)[C@H]3C[C@@H]12	Enterobacter cloacae	broth dilution	ATCC13047	2 (≈ 4.5 µM)
Cc1ccc(N=Nc2c(N)nn3c(-c4ccc(C)cc4)cc(-c4ccc(OCc5ccccc5)cc4)nc23)cc1	Enterobacter cloacae		ATCC23355	15.6 (≈ 29.7 µM)
Cc1cc(Nc2nnc(-c3n[nH]c4ccc(C)cc34)s2)cc([N+](=O)[O-])c1	Serratia marcescens		ATCC8100	198 (≈ 540 µM)
Nc1nn2c(-c3ccco3)cc(-c3ccc(OCc4ccccc4)cc3)nc2c1N=Nc1ccc(F)cc1	Enterobacter cloacae		ATCC23355	15.6 (≈ 30.9 µM)
Cc1ccc2[nH]nc(-c3nnc(Nc4ccc(Cl)c(Cl)c4)s3)c2c1	Serratia marcescens		ATCC8100	110 (≈ 292 µM)
CC1(C)S[C@@H]2[C@H](NC(=O)[C@H](N)c3ccc(O)cc3)C(=O)N2[C@H]1C(=O)O	Enterobacter cloacae	broth dilution	ATCC13047	> 64
Cc1ccc2[nH]nc(-c3nnc(Nc4ccc(F)cc4Cl)s3)c2c1	Serratia marcescens		ATCC8100	85.2 (≈ 237 µM)
C[C@@H](O)[C@H]1C(=O)N2C(C(=O)O)=C(SCCN=CN)C[C@H]12	Enterobacter cloacae	broth dilution	ATCC13047	2 (≈ 6.68 µM)
